{"source": "ChEMBL document CHEMBL4130442", "about": "“Design, synthesis and structure-activity relationship studies of a focused library of pyrimidine moiety with anti-proliferative and anti-metastasis activities in triple negative breast cancer” (Eur J Med Chem, 2017)", "key": {"[1]": {"test_system": "MCF7", "experiment": "Antiproliferative activity against human MCF7 cells incubated for 24 hrs by MTT assay", "type": "functional, cell-based", "details": "MCF7, 24 h"}, "[2]": {"test_system": "MDA-MB-231", "experiment": "Induction of autophagy in human MDA-MB-231 cells co-transfected with GFP-mRFP-LC3 assessed as increase in LC3 puncta aggregation at 2.5 uM by fluorescence micrsocpy", "type": "functional, cell-based", "outline": "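Cells were transfected with a GFP/mRFP-LC3 plasmid and incubated with 2.5 μM compound. GFP-LC3 puncta were then observed by fluorescence microscopy.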"}, "[3]": {"test_system": "MDA-MB-231", "experiment": "Induction of autophagy in human MDA-MB-231 cells assessed as change in p62 protein level at 10 uM incubated for 24 hrs by Western blot method relative to untreated control", "type": "functional", "outline": "(§1)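 MDA-MB-231 cells were exposed for 24 h. Adherent and floating cells were pooled and lysed for 1 h at 4 °C in 50 mM Hepes pH 7.4 with 1% Triton X-100, orthovanadate, NaF, EDTA, PMSF, aprotinin and leupeptin. After 12,000 rpm clearing, equal protein was run on 10-15% SDS-PAGE and blotted to PVDF. Detection used HRP-ECL, with β-actin as loading control and densitometric quantification.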"}, "[4]": {"test_system": "MDA-MB-231", "experiment": "Induction of autophagy in human MDA-MB-231 cells assessed as change in Beclin-1 protein level at 5 uM incubated for 24 hrs by Western blot method relative to untreated control", "type": "functional", "outline": "(§2)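 MDA-MB-231 cells (ATCC; DMEM, 10% FBS, 5% CO2) were treated 24 h over a concentration series. Adherent and floating cells were pooled and lysed 1 h at 4 °C (50 mM Hepes pH 7.4, 1% Triton X-100, phosphatase/protease inhibitors). Equal protein was run on 10-15% SDS-PAGE, transferred to PVDF, probed for Beclin-1, p62 and LC3 with HRP/ECL detection, and normalised to β-actin.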"}, "[5]": {"test_system": "MDA-MB-231", "experiment": "Induction of autophagy in human MDA-MB-231 cells assessed as change in LC3-2 protein level at 10 uM incubated for 24 hrs by Western blot method relative to untreated control", "type": "functional", "outline": "as §2"}, "[6]": {"test_system": "MDA-MB-231", "experiment": "Induction of apoptosis in human MDA-MB-231 cells assessed as change in cleaved PARP protein level at 2.5 uM incubated for 24 hrs by Western blot method relative to untreated control", "type": "functional", "outline": "as §1"}, "[7]": {"test_system": "MDA-MB-231", "experiment": "Induction of apoptosis in human MDA-MB-231 cells assessed as change in cleaved PARP protein level at 10 uM incubated for 24 hrs by Western blot method relative to untreated control", "type": "functional", "outline": "as §1"}, "[8]": {"test_system": "MDA-MB-231", "experiment": "Induction of apoptosis in human MDA-MB-231 cells assessed as change in cleaved caspase-3 protein level at 10 uM incubated for 24 hrs by Western blot method relative to untreated control", "type": "functional", "outline": "as §1"}, "[9]": {"biological_target": "T1, Platelet-derived growth factor receptor beta (Homo sapiens, UniProt P09619)", "T1 sequence (P09619 whole entry)": "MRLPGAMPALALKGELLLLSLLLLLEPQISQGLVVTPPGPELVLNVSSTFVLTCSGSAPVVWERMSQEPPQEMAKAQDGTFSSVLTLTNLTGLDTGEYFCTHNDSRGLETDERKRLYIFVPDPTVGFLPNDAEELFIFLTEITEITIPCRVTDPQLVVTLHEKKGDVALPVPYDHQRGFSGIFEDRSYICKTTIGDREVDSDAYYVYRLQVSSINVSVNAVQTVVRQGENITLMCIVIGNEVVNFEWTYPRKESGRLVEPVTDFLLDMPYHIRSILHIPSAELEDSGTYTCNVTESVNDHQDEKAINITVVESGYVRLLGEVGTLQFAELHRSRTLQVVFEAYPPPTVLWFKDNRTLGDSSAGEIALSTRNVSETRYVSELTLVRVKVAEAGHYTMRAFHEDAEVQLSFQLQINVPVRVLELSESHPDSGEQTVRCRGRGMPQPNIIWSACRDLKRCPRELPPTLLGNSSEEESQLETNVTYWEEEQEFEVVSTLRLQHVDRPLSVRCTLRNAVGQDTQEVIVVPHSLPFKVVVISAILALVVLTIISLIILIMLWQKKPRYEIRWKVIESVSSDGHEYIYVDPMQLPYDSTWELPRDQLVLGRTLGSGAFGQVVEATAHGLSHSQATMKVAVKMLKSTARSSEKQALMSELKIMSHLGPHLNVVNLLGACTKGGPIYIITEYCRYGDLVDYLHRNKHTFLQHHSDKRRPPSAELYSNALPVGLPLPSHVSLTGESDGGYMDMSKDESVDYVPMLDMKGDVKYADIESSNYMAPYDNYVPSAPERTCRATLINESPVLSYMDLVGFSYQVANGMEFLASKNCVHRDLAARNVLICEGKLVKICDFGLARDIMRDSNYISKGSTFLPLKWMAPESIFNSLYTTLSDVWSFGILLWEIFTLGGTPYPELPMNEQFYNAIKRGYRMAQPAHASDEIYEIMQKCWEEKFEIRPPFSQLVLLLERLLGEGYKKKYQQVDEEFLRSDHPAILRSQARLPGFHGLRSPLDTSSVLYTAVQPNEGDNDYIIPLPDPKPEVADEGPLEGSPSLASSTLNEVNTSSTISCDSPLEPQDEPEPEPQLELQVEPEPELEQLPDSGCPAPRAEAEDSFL", "experiment": "Inhibition of PDGFRbeta in human MDA-MB-231 cells assessed as PDGFRbeta Tyr740 phosphorylation level at 2.5 uM incubated for 24 hrs by Western blot relative to untreated control", "type": "cell-based", "outline": "(§3)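 Cells were treated 24 h at several concentrations. Pooled adherent and floating cells were lysed in Hepes 50 mM pH 7.4 / 1% Triton X-100 buffer with vanadate, NaF, EDTA, PMSF, aprotinin and leupeptin. Equal protein was run on 10-15% SDS-PAGE and blotted to PVDF. PDGFR-β-AKT-ULK1 pathway phospho-proteins were probed and detected by ECL, with β-actin as loading control.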"}, "[10]": {"biological_target": "T1, Platelet-derived growth factor receptor beta", "experiment": "Inhibition of PDGFRbeta in human MDA-MB-231 cells assessed as Akt Ser473 phosphorylation level at 5 uM incubated for 24 hrs by Western blot relative to untreated control", "type": "cell-based", "outline": "as §3"}, "[11]": {"biological_target": "T1, Platelet-derived growth factor receptor beta", "experiment": "Inhibition of PDGFRbeta in human MDA-MB-231 cells assessed as mTOR Ser2448 phosphorylation level at 10 uM incubated for 24 hrs by Western blot relative to untreated control", "type": "cell-based", "outline": "as §3"}, "[12]": {"biological_target": "T1, Platelet-derived growth factor receptor beta", "experiment": "Inhibition of PDGFRbeta in human MDA-MB-231 cells assessed as ULK Ser555 phosphorylation level at 10 uM incubated for 24 hrs by Western blot relative to untreated control", "type": "cell-based", "outline": "as §3"}, "[13]": {"test_system": "MDA-MB-231", "experiment": "Effect on total PDGFRbeta protein level in human MDA-MB-231 cells at 10 uM incubated for 24 hrs by Western blot relative to untreated control", "type": "ADME, cell-based", "details": "mda-mb-231, 24 h", "outline": "as §1"}, "[14]": {"test_system": "MDA-MB-231", "experiment": "Effect on total mTOR protein level in human MDA-MB-231 cells at 10 uM incubated for 24 hrs by Western blot relative to untreated control", "type": "ADME, cell-based", "details": "mda-mb-231, 24 h", "outline": "as §1"}, "[15]": {"test_system": "MDA-MB-231", "experiment": "Effect on total Akt protein level in human MDA-MB-231 cells at 2.5 uM incubated for 24 hrs in presence of control siRNA by Western blot relative to untreated control", "type": "ADME, cell-based", "details": "mda-mb-231, 24 h", "outline": "as §1"}, "[16]": {"test_system": "MDA-MB-231", "experiment": "Induction of autophagy in human MDA-MB-231 cells assessed as change in Beclin-1 protein level at 2.5 uM incubated for 24 hrs in presence of control siRNA by Western blot method relative to untreated control", "type": "functional", "outline": "as §1"}, "[17]": {"biological_target": "T1, Platelet-derived growth factor receptor beta", "experiment": "Inhibition of PDGFRbeta in human MDA-MB-231 cells assessed as mTOR Ser2448 phosphorylation level at 2.5 uM incubated for 24 hrs in presence of control siRNA by Western blot relative to untreated control", "type": "cell-based", "outline": "(§4)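 Cells were transfected with control or PDGFR-β siRNA, then treated with 2.5 μM compound for 24 h. PDGFR-β-AKT-ULK1 pathway phospho-proteins were assessed by western blot: lysis in Hepes pH 7.4 / Triton buffer, 10-15% SDS-PAGE, PVDF, ECL detection, β-actin as loading control.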"}, "[18]": {"biological_target": "T1, Platelet-derived growth factor receptor beta", "experiment": "Inhibition of PDGFRbeta in human MDA-MB-231 cells assessed as mTOR Ser2448 phosphorylation level at 2.5 uM incubated for 24 hrs in absence of PDGFRbeta siRNA by Western blot relative to untreated control", "type": "cell-based", "outline": "as §4"}, "[19]": {"test_system": "MDA-MB-231", "experiment": "Activation of ERK in human MDA-MB-231 cells assessed as ERK phosphorylation level at 2.5 to 10 uM incubated for 24 hrs by immunofluorescence assay", "type": "cell-based", "outline": "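MDA-MB-231 cells (ATCC; DMEM, 10% FBS, 5% CO2) were treated, blocked in PBS with 1.5% goat serum, then given p-ERK antibody (1:200 in PBS with 1% BSA) overnight at 4 °C. TRITC-labelled secondary antibody followed for 1 h at room temperature. Nuclear fluorescence was read by microscopy.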"}, "[20]": {"test_system": "MDA-MB-231", "experiment": "Effect on total c-Raf protein level in human MDA-MB-231 cells at 2.5 uM incubated for 24 hrs in presence of PDGFRbeta siRNA by Western blot relative to untreated control", "type": "cell-based", "details": "mda-mb-231, 24 h"}, "[21]": {"test_system": "MDA-MB-231", "experiment": "Effect on total MEK1/2 protein level in human MDA-MB-231 cells at 5 uM incubated for 24 hrs in presence of PDGFRbeta siRNA by Western blot relative to untreated control", "type": "cell-based", "details": "mda-mb-231, 24 h"}, "[22]": {"test_system": "MDA-MB-231", "experiment": "Effect on total MEK1/2 protein level in human MDA-MB-231 cells at 10 uM incubated for 24 hrs in presence of PDGFRbeta siRNA by Western blot relative to untreated control", "type": "cell-based", "details": "mda-mb-231, 24 h"}}, "note": "Active and inactive are the calls of the source. The rule behind the calls is not given here."}
{"smiles": "COc1cccc(Nc2cc(N3CCN(C(=O)Nc4ccc(C(F)(F)F)cc4)CC3)ncn2)c1", "values": [{"measurement": "IC50", "setting": "[1]", "value": 2160, "unit": "nM"}, {"measurement": "Activity", "setting": "[2]", "value": "Active"}, {"measurement": "fold change (FC)", "setting": "[3]", "value": 0.55}, {"measurement": "fold change (FC)", "setting": "[4]", "value": 2.8}, {"measurement": "fold change (FC)", "setting": "[5]", "value": 2.7}, {"measurement": "fold change (FC)", "setting": "[6]", "value": 0.89}, {"measurement": "fold change (FC)", "setting": "[7]", "value": 0.97}, {"measurement": "fold change (FC)", "setting": "[8]", "value": 0.32}, {"measurement": "fold change (FC)", "setting": "[9]", "value": 1.2}, {"measurement": "fold change (FC)", "setting": "[10]", "value": 0.23}, {"measurement": "fold change (FC)", "setting": "[11]", "value": 0.16}, {"measurement": "fold change (FC)", "setting": "[12]", "value": 5.6}, {"measurement": "fold change (FC)", "setting": "[13]", "value": 0.55}, {"measurement": "fold change (FC)", "setting": "[14]", "value": 0.45}, {"measurement": "fold change (FC)", "setting": "[15]", "value": 0.86}, {"measurement": "fold change (FC)", "setting": "[16]", "value": 3.54}, {"measurement": "fold change (FC)", "setting": "[17]", "value": 0.26}, {"measurement": "fold change (FC)", "setting": "[18]", "value": 0.21}, {"measurement": "Activity", "setting": "[19]", "value": "Active"}, {"measurement": "fold change (FC)", "setting": "[20]", "value": 0.8}, {"measurement": "fold change (FC)", "setting": "[21]", "value": 1.08}, {"measurement": "fold change (FC)", "setting": "[22]", "value": 1.03}]}
